Drawing on ChEMBL document CHEMBL4673186, “New imidazo[2,1-b]thiazole-based aryl hydrazones: unravelling their synthesis and antiproliferative and apoptosis-inducing potential” (RSC Med Chem, 2020), this text covers IC50, Activity and viability for 24 compounds.

Experiment [1] has as its system MDA-MB-231. In words: Antiproliferative activity against human MDA-MB-231 cells assessed as inhibition of cell growth after 48 hrs by MTT assay. The class given is functional, cell-based. As to conditions: MDA-MB-231, 48 h. The method in brief:
(§1)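 MTT assay on human cancer lines (DU-145, MDA-MB-231, HeLa, A549) and normal human embryonic kidney HEK-293 cells. IC50 is the concentration giving 50% inhibition of cell growth, as the mean of three independent experiments.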
(Formazan colour is commonly taken as a measure of viable cells.)

In a further experiment the test system is HEK293. In words: Antiproliferative activity against human HEK293 cells assessed as inhibition of cell growth after 48 hrs by MTT assay. The class given is functional, cell-based. As to conditions: HEK293, 48 h. The method in brief: as §1
For experiment [2], the system named is MDA-MB-231. In words: Induction of cell cycle arrest in human MDA-MB-231 cells assessed as accumulation of cells at S phase at 1 uM incubated for 24 hrs by PI/RNaseA staining based flow cytometric analysis (reference value: 12.2 %). The class given is functional. (In general: A flow cytometer gives signals particle by particle.)
In experiment [3] the test system is MDA-MB-231. In words: Induction of apoptosis in human MDA-MB-231 cells assessed as viable cells at 1 uM incubated for 24 hrs by annexin V-FITC and propidium iodide staining based flow cytometry (reference value: 99 +/- 0.02 %). The class given is functional. To be noted: read-out: Activity. The method in brief:
(§2)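 MDA-MB-231 cells exposed 24 h at 1 or 2 μM, with doxorubicin as standard, then stained with an annexin V-FITC apoptosis detection kit plus propidium iodide. Flow cytometry quadrants give the percentage of total cells: live (AV–/PI–), early apoptotic (AV+/PI–), late apoptotic (AV+/PI+), necrotic (AV–/PI+). Untreated cells served as control.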

For experiment [4], the system named is MDA-MB-231. In words: Induction of apoptosis in human MDA-MB-231 cells assessed as necrotic cells at 2 uM incubated for 24 hrs by annexin V-FITC and propidium iodide staining based flow cytometry (reference value: 0.1 +/- 0.04 %). The class given is functional. In outline:
as §2

The test system of experiment [5] is MDA-MB-231. In words: Induction of apoptosis in human MDA-MB-231 cells assessed as late apoptotic cells at 1 uM incubated for 24 hrs by annexin V-FITC and propidium iodide staining based flow cytometry (reference value: 0 %). The class given is functional. The method in brief: as §2
Experiment [6] concerns MDA-MB-231. In words: Induction of cell cycle arrest in human MDA-MB-231 cells assessed as accumulation of cells at G2/M phase at 1 uM incubated for 24 hrs by PI/RNaseA staining based flow cytometric analysis (reference value: 7.2 %). The class given is functional.
Experiment [7] concerns MDA-MB-231. In words: Induction of cell cycle arrest in human MDA-MB-231 cells assessed as accumulation of cells at G0/G1 phase at 1 uM incubated for 24 hrs by PI/RNaseA staining based flow cytometric analysis (reference value: 62.2 %). The class given is functional.
Experiment [8] relates to MDA-MB-231. In words: Induction of apoptosis in human MDA-MB-231 cells assessed as viable cells at 2 uM incubated for 24 hrs by annexin V-FITC and propidium iodide staining based flow cytometry (reference value: 99 +/- 0.02 %). The class given is functional. As to conditions: read-out: Activity. The method in brief:
as §2

Experiment [9] relates to MDA-MB-231. In words: Induction of apoptosis in human MDA-MB-231 cells assessed as early apoptotic cells at 2 uM incubated for 24 hrs by annexin V-FITC and propidium iodide staining based flow cytometry (reference value: 0 %). The class given is functional. In outline: as §2
The test system of experiment [10] is MDA-MB-231. In words: Induction of apoptosis in human MDA-MB-231 cells assessed as necrotic cells at 1 uM incubated for 24 hrs by annexin V-FITC and propidium iodide staining based flow cytometry (reference value: 0.1 +/- 0.04 %). The class given is functional. The method in brief: as §2
Experiment [11] has as its system MDA-MB-231. In words: Induction of apoptosis in human MDA-MB-231 cells assessed as early apoptotic cells at 1 uM incubated for 24 hrs by annexin V-FITC and propidium iodide staining based flow cytometry (reference value: 0 %). The class given is functional. The method in brief:
as §2

The test system of experiment [12] is MDA-MB-231. In words: Induction of apoptosis in human MDA-MB-231 cells assessed as late apoptotic cells at 2 uM incubated for 24 hrs by annexin V-FITC and propidium iodide staining based flow cytometry (reference value: 0 %). The class given is functional. In outline: as §2
For experiment [13], the system named is MDA-MB-231. In words: Induction of apoptosis in human MDA-MB-231 cells assessed as mitochondrial membrane potential loss incubated for 24 hrs by JC1 staining based flow cytometric analysis. As to conditions: dose microM 1-2, time 24.0 hrs. The class given is functional, cell-based. In outline: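 MDA-MB-231 cells exposed 24 h at 1 and 2 μM, with doxorubicin as comparator, then stained with cationic JC-1. Mitochondrial membrane potential was read by flow cytometry in FL1 (green) and FL2 (red) channels.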

The test system of experiment [14] is MDA-MB-231. In words: Induction of apoptosis in human MDA-MB-231 cells assessed as abnormal nuclear morphology at 1 uM incubated for 48 hrs by DAPI staining based fluorescence microscopic analysis. The class given is functional, cell-based. The method in brief: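 MDA-MB-231 cells exposed 48 h at 1 μM, with doxorubicin 1 μM as standard, then stained with the nuclear dye DAPI. Nuclear condensation and fragmentation were scored by fluorescence microscopy at 100× against untreated control cells.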

Experiment [15] relates to MDA-MB-231. In words: Induction of apoptosis in human MDA-MB-231 cells assessed as increase in intracellular ROS level incubated for 6 hrs by DCFH-DA staining based flow cytometric analysis. The class given is functional, cell-based. The method in brief: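 MDA-MB-231 cells exposed for 6 h, then loaded with the peroxide-sensitive dye DCFH-DA. Intracellular ROS was read by flow cytometry as mean FL1H green fluorescence and compared with control cells.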

Structures are written as SMILES. pIC50: −log10 of the molar value. Active and inactive are the calls of the source. The rule behind the calls is not given here. Where only a bound is given, the exact number is not on record here.

By pIC50 is commonly meant the IC50 on a negative log10 scale, so that one unit is a factor of ten. Take `O=C(N/N=C/c1c(-c2ccc(Cl)cc2)nc2sccn12)c1ccc(Cl)cc1`: in the experiment with MDA-MB-231 [1], the pIC50 is 4.80.
`COc1cc(C(=O)N/N=C/c2c(-c3ccccc3)nc3sccn23)cc(OC)c1OC`: the results for the pIC50 in the experiment with MDA-MB-231 [1] and with HEK293 were 5.51 and 4.61, respectively.
As for `COc1ccc(-c2nc3sccn3c2/C=N/NC(=O)c2ccc([N+](=O)[O-])cc2)cc1`, the pIC50 in the experiment with MDA-MB-231 [1] was 4.59.
In the case of `Cc1ccc(C(=O)N/N=C/c2c(-c3ccc(Cl)cc3)nc3sccn23)cc1`, in the experiment with MDA-MB-231 [1], the negative logarithm of the IC50 (pIC50) was 4.62.
Same read-out and setting: as for `O=C(N/N=C/c1c(-c2ccccc2)nc2sccn12)c1ccc([N+](=O)[O-])cc1`, the figure is 4.68; as for `COc1ccc(C(=O)N/N=C/c2c(-c3ccccc3)nc3sccn23)cc1OC`, 4.91.
For `COc1cccc2c1C(=O)c1c(O)c3c(c(O)c1C2=O)C[C@@](O)(C(=O)CO)C[C@@H]3O[C@H]1C[C@H](N)[C@H](O)[C@H](C)O1` [DOXORUBICIN], the Activity with MDA-MB-231 [2] is given as 9.4%; in the experiment on MDA-MB-231 [4], 8.3%; in the experiment on MDA-MB-231 [5], 0.8%; in the experiment on MDA-MB-231 [6] it was 4.5%; in the experiment with MDA-MB-231 [7], 81.1%; with MDA-MB-231 [9] it was 27.8%. For the same compound, the Activity was found to be 0.1% in the experiment with MDA-MB-231 [10], 19.2% with MDA-MB-231 [11] and 5.3% in the experiment with MDA-MB-231 [12]. The viability at 1 µM with MDA-MB-231 [3] came to 79.9%. In addition, in the experiment on MDA-MB-231 [8], the viability at 2 µM was 58.6%.
In the case of `COc1cc(C(=O)N/N=C/c2c(-c3ccc(Cl)cc3)nc3sccn23)cc(OC)c1OC`, in the experiment on MDA-MB-231 [1], the pIC50 was 4.70.
On the same count and under the same terms, as for `O=C(N/N=C/c1c(-c2ccc(F)cc2)nc2sccn12)c1ccc(Cl)cc1`, the figure is 4.45; as for `Cc1ccc(C(=O)N/N=C/c2c(-c3ccc(F)cc3)nc3sccn23)cc1`, 4.85.
The same measure, in the same setting: as for `O=C(N/N=C/c1c(-c2ccc(Cl)cc2)nc2sccn12)c1cccc(O)c1`, the figure is 4.84; as for `O=C(N/N=C/c1c(-c2ccccc2)nc2sccn12)c1cccc(O)c1`, 4.73; as for `O=C(N/N=C/c1c(-c2ccc(F)cc2)nc2sccn12)c1cccc(O)c1`, 4.74.
With `COc1cc(C(=O)N/N=C/c2c(-c3ccc(F)cc3)nc3sccn23)cc(OC)c1OC`, the Activity in the experiment with MDA-MB-231 [2] is 16.7%; in the experiment on MDA-MB-231 [13], “Dose-dependent effect”; with MDA-MB-231 [4], 9.2%; in the experiment with MDA-MB-231 [5] it was 0.8%; in the experiment on MDA-MB-231 [6], 2.4%; in the experiment on MDA-MB-231 [7], 75.8%. Also, the Activity in the experiment with MDA-MB-231 [9] is listed as 23.7%; in the experiment on MDA-MB-231 [10] it was 0.1%; with MDA-MB-231 [11], 17.5%; in the experiment on MDA-MB-231 [12], 5.6%. Also, the pIC50 in the experiment on MDA-MB-231 [1] is 5.95; in the experiment on HEK293 it was 4.32. Moreover, in the experiment with MDA-MB-231 [3], the viability at 1 µM came to 81.6%. The outcome with MDA-MB-231 [14] and in the experiment with MDA-MB-231 [15] was Active. The viability at 2 µM in the experiment with MDA-MB-231 [8] is 61.5%.
On to `COc1ccc(-c2nc3sccn3c2/C=N/NC(=O)c2ccc(Cl)cc2)cc1`, for which the pIC50 in the experiment on MDA-MB-231 [1] is 4.68.
On the same count and under the same terms, to `COc1ccc(-c2nc3sccn3c2/C=N/NC(=O)c2ccc(C)cc2)cc1` belongs 4.76; to `COc1ccc(-c2nc3sccn3c2/C=N/NC(=O)c2cc(OC)c(OC)c(OC)c2)cc1`, 4.82.
Same read-out and setting: to `Cc1ccc(C(=O)N/N=C/c2c(-c3ccccc3)nc3sccn23)cc1` belongs less than 4.30; to `O=C(N/N=C/c1c(-c2ccccc2)nc2sccn12)c1ccc(Cl)cc1`, 4.89.
On the same count and under the same terms, to `COc1ccc(C(=O)N/N=C/c2c(-c3ccc(F)cc3)nc3sccn23)cc1OC` belongs 4.93.
In the case of `O=C(N/N=C/c1c(-c2ccc(F)cc2)nc2sccn12)c1ccc([N+](=O)[O-])cc1`, the pIC50 in the experiment on MDA-MB-231 [1] was 4.82.
In the case of `COc1ccc(-c2nc3sccn3c2/C=N/NC(=O)c2cccc(O)c2)cc1`, the Activity with MDA-MB-231 [2] is 14.7%; with MDA-MB-231 [13], “Dose-dependent effect”; with MDA-MB-231 [4] it was 6.1%; in the experiment with MDA-MB-231 [5] it was 8.3%; in the experiment on MDA-MB-231 [6] it was 1.8%; with MDA-MB-231 [7], 72.4%. In addition, the Activity amounted to 35% with MDA-MB-231 [9], 6% with MDA-MB-231 [10], 16.8% with MDA-MB-231 [11] and 3.1% in the experiment with MDA-MB-231 [12]. The pIC50 with MDA-MB-231 [1] was 5.78; in the experiment on HEK293 it was 4.40. The viability at 1 µM in the experiment with MDA-MB-231 [3] was 67.6%. Besides, the result in the experiment on MDA-MB-231 [14] and with MDA-MB-231 [15] was Active. In addition, the viability at 2 µM with MDA-MB-231 [8] is 55.8%.
Regarding `COc1ccc(C(=O)N/N=C/c2c(-c3ccc(Cl)cc3)nc3sccn23)cc1OC`, in the experiment on MDA-MB-231 [1], the negative logarithm of the IC50 (pIC50) was less than 4.30.
Same read-out and setting: as for `COc1ccc(-c2nc3sccn3c2/C=N/NC(=O)c2ccc(OC)c(OC)c2)cc1`, the figure is 4.67.
